From ChEMBL document CHEMBL5370639, “Structure-Based Lead Optimization of Enterovirus D68 2A Protease Inhibitors” (J Med Chem, 2023) come the findings set out here.

Structures are written as SMILES.

Data set [1] in a line: Inhibition of Enterovirus D68 US/KY/14-18953 2A protease expressed in Escherichia coli BL21(DE3) using Dabcyl-KIRIVNT/GPGEGGE-Edans as substrate incubated for 2 hrs by FRET assay.
For data set [2], the system named is enterovirus D68. Nature of the data set: Antiviral activity against enterovirus D68 US/MO/14-18947 infected in human RD cells assessed as reduction in virus induced cytopathic effect by neutral red staining based CPE assay. It is filed as functional, organism-based. The note with it: Enterovirus D, US/MO/14-18947, RD. In a few lines:
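RD cells seeded overnight to ~90% confluency, washed with PBS containing Mg/Ca, infected with virus in DMEM/2% FBS/30 mM MgCl2 for at least 1 h at 33 °C, then compound added. Cells stained with 66 μg/mL neutral red for 2 h; uptake read at 540 nm. EC50 from dose-response fit; mean ± SD of two independent experiments, three repeats each.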

Data set [3] can be described thus: (§1) Cytotoxicity against human RD cells assessed as reduction in cell viability by neutral red staining based CPE assay. It is filed as toxicity. Conditions: RD cells. In a few lines: (§2)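 Uninfected RD cells, grown overnight to ~90% confluency, treated with compound under otherwise the same handling as the antiviral assay. Viability by neutral red uptake (66 μg/mL, 2 h, absorbance 540 nm). CC50 from best-fit dose-response curve; mean ± SD of two independent experiments, three repeats each.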

The nature of data set [4]: Binding affinity to Enterovirus D68 US/KY/14-18953 2A protease expressed in Escherichia coli BL21(DE3) assessed as inhibition constant using Dabcyl-KIRIVNT/GPGEGGE-Edans as substrate incubated for 2 hrs by FRET assay. In a few lines: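 Progression-curve kinetics: FRET substrate at 40 μM final in 50 mM Tris pH 7.0, 100 mM NaCl, 2 mM DTT, 10% glycerol with varying inhibitor; reaction started by adding 2Apro to 0.4 μM final. Fluorescence (ex 360/40, em 460/40 nm) read every 71 s for 2 h at 30 °C. Curves fitted by the Morrison equation or an earlier-described equation.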

Data set [5] has as its system enterovirus D68. The data set is described as follows: Antiviral activity against enterovirus D68 US/MO/14-18947 infected in human RD cells assessed as reduction in virus plaque formation measured after 3 days by neutral red staining assay. It is filed as functional, organism-based. The note with it: Enterovirus D, US/MO/14-18947, RD, 72 h. The gist of the method:
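RD cells infected with virus in DMEM/2% FBS/30 mM MgCl2 for at least 1 h at 33 °C, then given compound under a 1.2% avicel microcrystalline cellulose overlay. Cells stained after 3 days and plaques counted. EC50 from curve fitting; mean ± SD of two repeats.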

Data set [6] relates to enterovirus D68. Nature of the data set: Antiviral activity against enterovirus D68 US/MO/14-18949 infected in human RD cells assessed as reduction in virus induced cytopathic effect by neutral red staining based CPE assay. It is filed as functional, organism-based. Conditions: Enterovirus D, US/MO/14-18949, RD. The gist of the method:
(§3)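 RD cells were seeded overnight to about 90% confluency and washed with PBS containing Ca/Mg. They were infected with virus in DMEM with 2% FBS and 30 mM MgCl2 for at least 1 h at 33 °C in 5% CO2, then compound was added. Viability was read by neutral red staining (66 μg/mL, 2 h) at A540. EC50 was taken from dose-response curve fits.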
(Protection from cytopathic effect is a common read-out in antiviral testing.)

In data set [7] the test system is enterovirus D68. The data set is described as follows: Antiviral activity against enterovirus D68 US/IL/14-18952 infected in human RD cells assessed as reduction in virus induced cytopathic effect by neutral red staining based CPE assay. Conditions: Enterovirus D, US/IL/14-18952, RD. It is filed as functional, organism-based. The gist of the method:
as §3

The subject of data set [8] is enterovirus D68. The data set is described as follows: Antiviral activity against enterovirus D68 US/IL/14-18956 infected in human RD cells assessed as reduction in virus induced cytopathic effect by neutral red staining based CPE assay. Type of data set: functional, organism-based. The note with it: Enterovirus D, US/IL/14-18956, RD. The gist of the method:
as §3

The subject of data set [9] is enterovirus D68. The data set is described as follows: Antiviral activity against enterovirus D68 US/KY/14-18953 infected in human RD cells assessed as reduction in virus induced cytopathic effect by neutral red staining based CPE assay. Type of data set: functional, organism-based. The note with it: Enterovirus D, US/KY/14-18953, RD. In a few lines: as §3
The next data set addresses T1, Cytochrome P450 1A2 (Homo sapiens, UniProt P05177).
T1 sequence (P05177 whole entry): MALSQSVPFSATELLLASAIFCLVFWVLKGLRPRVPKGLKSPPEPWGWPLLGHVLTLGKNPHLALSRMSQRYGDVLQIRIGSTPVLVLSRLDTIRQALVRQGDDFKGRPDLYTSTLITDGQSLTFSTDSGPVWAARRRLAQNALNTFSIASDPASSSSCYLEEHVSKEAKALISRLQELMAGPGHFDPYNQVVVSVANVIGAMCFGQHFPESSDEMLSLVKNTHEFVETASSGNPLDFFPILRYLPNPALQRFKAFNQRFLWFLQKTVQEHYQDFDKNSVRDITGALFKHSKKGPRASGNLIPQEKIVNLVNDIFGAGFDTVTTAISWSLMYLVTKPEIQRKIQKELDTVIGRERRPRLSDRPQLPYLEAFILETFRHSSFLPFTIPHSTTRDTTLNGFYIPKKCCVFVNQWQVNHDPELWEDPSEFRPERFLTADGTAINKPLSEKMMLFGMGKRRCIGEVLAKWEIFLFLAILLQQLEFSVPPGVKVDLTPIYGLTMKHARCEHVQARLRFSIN
Nature of the data set: Inhibition of CYP1A2 (unknown origin). Type of data set: ADME.

Another data set has as its target Cytochrome P450 2C9 (Homo sapiens, UniProt P11712). Nature of the data set: Inhibition of CYP2C9 (unknown origin). Type of data set: ADME.
The next data set addresses Cytochrome P450 2C19 (Homo sapiens, UniProt P33261). Nature of the data set: Inhibition of CYP2C19 (unknown origin). Type of data set: ADME.
In another data set the target is Cytochrome P450 2D6 (Homo sapiens, UniProt P10635). Nature of the data set: Inhibition of CYP2D6 (unknown origin). Type of data set: ADME.
The target of a further data set is Cytochrome P450 3A (Homo sapiens, UniProt P08684+P20815+Q9HB55+P24462). Nature of the data set: Inhibition of CYP3A (unknown origin). It is filed as ADME, protein assay.
The nature of data set [10]: Toxicity in BALB/c mouse assessed as survival at 100 mg/kg, ip administered on day 1 and followed by 200 mg/kg, ip on day 3, 300 mg/kg, ip on day 7, 400 mg/kg, ip on day 12 measured after 16 days of initial dose. It is filed as organism-based. The note with it: in vivo, 1000 mg/kg, 384 h, time 16 day. In a few lines: (§4)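 Three female BALB/c mice of about 19 g each received i.p. doses in corn oil with 10% DMSO, escalating in the same animals. They were given 100 mg/kg first, then 200, 300 and 400 mg/kg on days 1, 3, 7 and 12, with time for elimination between doses. Body weight and general health were monitored throughout the study.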

Data set [11] in a line: Toxicity in BALB/c mouse assessed as mortality at 100 mg/kg, ip administered on day 1 and followed by 200 mg/kg, ip on day 3, 300 mg/kg, ip on day 7, 400 mg/kg, ip on day 12 measured after 16 days of initial dose. Type of data set: organism-based. The note with it: in vivo, 384 h, time 16 day. The gist of the method:
as §4

Data set [12] in a line: Toxicity in BALB/c mouse assessed as change in body weight at 100 mg/kg, ip administered on day 1 and followed by 200 mg/kg, ip on day 3, 300 mg/kg, ip on day 7, 400 mg/kg, ip on day 12 measured after 16 days of initial dose. It is filed as organism-based. Conditions: in vivo, 384 h, time 16 day. The gist of the method: as §4
The next data set deals with RD. The description is as §1. The note with it: rd. It is filed as toxicity. In a few lines:
as §2

Cytochrome P450 2D6, sequence (P10635 whole entry): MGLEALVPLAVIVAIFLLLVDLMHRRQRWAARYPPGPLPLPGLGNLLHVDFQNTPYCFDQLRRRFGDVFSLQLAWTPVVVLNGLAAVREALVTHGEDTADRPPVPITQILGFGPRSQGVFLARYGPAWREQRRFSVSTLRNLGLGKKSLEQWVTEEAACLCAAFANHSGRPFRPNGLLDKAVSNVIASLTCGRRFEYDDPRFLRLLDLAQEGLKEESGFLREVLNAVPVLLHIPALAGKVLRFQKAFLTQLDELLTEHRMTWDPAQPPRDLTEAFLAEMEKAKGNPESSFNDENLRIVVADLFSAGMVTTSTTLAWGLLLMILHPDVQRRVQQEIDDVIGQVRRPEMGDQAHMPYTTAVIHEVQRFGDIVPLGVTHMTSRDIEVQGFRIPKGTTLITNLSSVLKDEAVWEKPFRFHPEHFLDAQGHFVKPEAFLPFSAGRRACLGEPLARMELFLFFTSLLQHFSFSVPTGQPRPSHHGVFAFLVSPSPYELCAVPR
Cytochrome P450 2C19, sequence (P33261 whole entry): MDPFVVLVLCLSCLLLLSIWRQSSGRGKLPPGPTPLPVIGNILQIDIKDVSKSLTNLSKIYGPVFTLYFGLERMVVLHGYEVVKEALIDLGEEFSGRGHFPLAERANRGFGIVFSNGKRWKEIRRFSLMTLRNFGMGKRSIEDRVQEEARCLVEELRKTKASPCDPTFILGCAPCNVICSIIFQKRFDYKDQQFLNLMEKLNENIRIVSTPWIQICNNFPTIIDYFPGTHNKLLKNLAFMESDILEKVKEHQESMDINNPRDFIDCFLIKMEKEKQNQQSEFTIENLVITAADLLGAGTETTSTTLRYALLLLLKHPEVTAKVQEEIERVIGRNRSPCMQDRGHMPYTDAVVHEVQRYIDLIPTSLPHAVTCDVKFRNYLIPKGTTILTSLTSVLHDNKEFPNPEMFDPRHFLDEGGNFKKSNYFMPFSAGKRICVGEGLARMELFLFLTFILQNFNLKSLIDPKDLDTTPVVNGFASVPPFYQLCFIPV
Cytochrome P450 2C9, sequence (P11712 whole entry): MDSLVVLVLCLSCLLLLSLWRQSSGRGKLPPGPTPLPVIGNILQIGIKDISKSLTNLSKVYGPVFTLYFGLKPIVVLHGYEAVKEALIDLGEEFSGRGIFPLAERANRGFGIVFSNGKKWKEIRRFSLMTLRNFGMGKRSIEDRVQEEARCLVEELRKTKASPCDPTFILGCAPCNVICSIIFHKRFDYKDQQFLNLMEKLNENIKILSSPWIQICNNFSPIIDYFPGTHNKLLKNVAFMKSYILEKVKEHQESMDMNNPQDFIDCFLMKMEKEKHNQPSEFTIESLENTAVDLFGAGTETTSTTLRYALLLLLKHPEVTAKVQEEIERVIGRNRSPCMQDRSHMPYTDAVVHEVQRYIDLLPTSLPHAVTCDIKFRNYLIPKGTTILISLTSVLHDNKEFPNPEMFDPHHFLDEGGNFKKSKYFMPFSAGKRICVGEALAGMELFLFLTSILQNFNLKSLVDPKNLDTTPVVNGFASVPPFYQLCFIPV

The term IC50 denotes the concentration needed to halve the response being measured. A high value points to weaker potency in that assay. By EC50 is commonly meant the midpoint of the concentration-response curve. Broadly, the CC50 is the concentration that lowers cell viability or growth by half. As a reminder, the Ki is the dissociation constant of the complex between target and ligand, obtained from inhibition or displacement. In the case of `CC(C)(C)[C@H](NC(=O)CC12CC3CC(CC(C3)C1)C2)C(=O)N1C[C@@H]2CCC[C@@H]2[C@H]1C(=O)N[C@H](C(=O)C(=O)NC1CC1)C1CCCC1`, it took 200 nM to reach half-maximal inhibition in data set [1] (IC50). Further, the EC50 in the data set with enterovirus D68 [2] came out at 110 nM; with enterovirus D68 [5] it was 15.9 nM. Further, the CC50 in [3] is > 150000 nM. In addition, the inhibition constant (Ki) in data set [4] is 112 nM.
Take `CC(C)(C)[C@H](NC(=O)CC12CC3CC(CC(C3)C1)C2)C(=O)N1C[C@@H]2CCC[C@@H]2[C@H]1C(=O)N[C@H](C(=O)C(=O)NC1CC1)C1CCCCC1`: the IC50 in data set [1] was 90 nM; at Cytochrome P450 1A2 it was > 50000 nM; at Cytochrome P450 2C9 it was > 50000 nM; on Cytochrome P450 2C19, > 50000 nM; at Cytochrome P450 2D6, > 50000 nM; on Cytochrome P450 3A it was 570 nM. The EC50 was 130 nM with enterovirus D68 [2]; 15.9 nM in the data set with enterovirus D68 [5]; 101 nM in the data set on enterovirus D68 [6]; 269 nM with enterovirus D68 [7]; 246 nM with enterovirus D68 [8]; 46.7 nM with enterovirus D68 [9]. In data set [3], the CC50 was > 150000 nM. Moreover, in data set [4], the inhibitory constant (Ki) came to 51.4 nM. Besides, the Activity result in [10], in data set [11] and in data set [12] was “Non-Toxic” in each case.
Consider `CCC[C@H](NC(=O)[C@@H]1[C@H]2CCC[C@H]2CN1C(=O)[C@@H](NC(=O)[C@@H](NC(=O)c1cnccn1)C1CCCCC1)C(C)(C)C)C(=O)C(=O)NC1CC1`, for which the IC50 in data set [1] is 180 nM. For the same compound, the EC50 came to 450 nM in the data set on enterovirus D68 [2]; 52.1 nM in the data set with enterovirus D68 [5]; 368 nM in the data set on enterovirus D68 [6]; 828 nM in the data set with enterovirus D68 [7]; 836 nM with enterovirus D68 [8]; 209 nM in the data set on enterovirus D68 [9]. In addition, the CC50 in the data set on RD worked out at 83200 nM. Moreover, in data set [4], the Ki is 824 nM.
For `CCC(C)[C@H](NC(=O)[C@@H]1[C@H]2CCC[C@H]2CN1C(=O)[C@@H](NC(=O)CC12CC3CC(CC(C3)C1)C2)C(C)(C)C)C(=O)C(=O)NC1CC1` (stereo partly specified), half-maximal inhibition in data set [1] (IC50) was put at 150 nM. The EC50 with enterovirus D68 [2] worked out at 160 nM; in the data set with enterovirus D68 [5], 13.5 nM. Further, in data set [3], the CC50 is > 150000 nM.
Take `CCC[C@H](NC(=O)[C@@H]1[C@H]2CCC[C@H]2CN1C(=O)[C@@H](NC(=O)CC12CC3CC(CC(C3)C1)C2)C(C)(C)C)C(=O)C(=O)NC1CC1`: in data set [1], the IC50 turned out to be 80 nM. For the same compound, the EC50 in the data set with enterovirus D68 [2] came out at 160 nM. The CC50 in data set [3] was found to be 36200 nM. Further, in data set [4], the Ki was 58.6 nM.
The corresponding values for `CC(C)(C)[C@H](NC(=O)CC12CC3CC(CC(C3)C1)C2)C(=O)N1C[C@@H]2CCC[C@@H]2[C@H]1C(=O)N[C@H](C=O)Cc1ccc(F)cc1` are 1820 nM, 1300 nM, 17300 nM and 276 nM.
`CC(C)(C)[C@H](NC(=O)CC12CC3CC(CC(C3)C1)C2)C(=O)N1C[C@@H]2CCC[C@@H]2[C@H]1C(=O)N[C@@H](Cc1ccccc1)C(=O)C(=O)NC1CC1` returned an IC50 in [1] of 90 nM. Further, the EC50 with enterovirus D68 [2] came to 250 nM. Besides, in the data set with RD, the CC50 turned out to be 17400 nM.
